From ChEMBL document CHEMBL2163240, “Griseusins F and G, spiro-naphthoquinones from a tin mine tailings-derived alkalophilic Nocardiopsis species” (J Nat Prod, 2012)
Converted amounts (≈) assume the structure as drawn.

What was measured:
Bacillus subtilis = assay: Antibacterial activity against Bacillus subtilis after overnight incubation by agar well diffusion assay; assay type: functional
Micrococcus luteus = assay: Antibacterial activity against Micrococcus luteus after overnight incubation by agar well diffusion assay; assay type: functional
Staphylococcus aureus = assay: Antibacterial activity against Staphylococcus aureus ATCC 29213 after overnight incubation by agar well diffusion assay; assay type: functional
HCT-116 = assay: Cytotoxicity against human HCT116 cells after 24 to 72 hrs by MTT assay; assay type: functional, cell-based
Procedure, shortened: (§1)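 Cells (from Kunming Medical University) seeded at 5 × 10^4 cells/mL, preincubated 24 h at 37 °C, then given graded concentrations of test chemical in DMSO; cisplatin as positive control. MTT staining after 24, 48 and 72 h, OD 492 nm versus negative control; IC50 = concentration giving 50% cell death, from concentration–viability plot.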

CFPAC-1 = assay: Cytotoxicity against human CFPAC-1 cells after 24 to 72 hrs by MTT assay; assay type: functional, cell-based; procedure, shortened: as §1
ACHN = assay: Cytotoxicity against human ACHN cells after 24 to 72 hrs by MTT assay; assay type: functional, cell-based; procedure, shortened: as §1
[1] = Cytotoxicity against human MDA-MB-435S cells after 24 to 72 hrs by MTT assay; assay type: functional, cell-based; procedure, shortened: as §1
B16 = assay: Cytotoxicity against mouse B16 cells after 24 to 72 hrs by MTT assay; assay type: functional, cell-based; procedure, shortened: as §1

| MIC (Bacillus subtilis) [µg/mL] | MIC (Micrococcus luteus) [µg/mL] | MIC (Staphylococcus aureus) [µg/mL] | SMILES | IC50 (HCT-116) [nM] | IC50 (CFPAC-1) [nM] | IC50 (ACHN) [nM] | IC50 [1] [nM] | IC50 (B16) [nM] |
| --- | --- | --- | --- | --- | --- | --- | --- | --- |
| 0.64 (≈ 1.93 µM) | 1.19 (≈ 3.59 µM) | 0.28 (≈ 0.845 µM) | O=C(O)c1cn(C2CC2)c2cc(N3CCNCC3)c(F)cc2c1=O [CIPROFLOXACIN] | – | – | – | – | – |
| 1.33 (≈ 2.9 µM) | 1.47 (≈ 3.21 µM) | 0.8 (≈ 1.75 µM) | CC(=O)C[C@]12C(=O)c3cccc(O)c3C(=O)[C@H]1[C@@]1(O[C@H](C)CC(=O)[C@H]1O)O[C@@H]1CC(=O)O[C@@H]12 [GRISEUSIN G] | 580 | 420 | 460 | 690 | 370 |
| 1.65 (≈ 3.58 µM) | 1.27 (≈ 2.76 µM) | 0.91 (≈ 1.98 µM) | CC(=O)C[C@]12C(=O)c3cccc(O)c3C(=O)[C@H]1[C@@]1(O[C@H](C)C[C@H](O)[C@H]1O)O[C@@H]1CC(=O)O[C@@H]12 [GRISEUSIN F] | 700 | 640 | 550 | 820 | 430 |
